# In publication PMC6644362 (ACS Omega, 2018):
# Values joined by “and” are separate entries in the source; they are usually repeats but may differ in a detail not shown here. Equal entries are not always repeated.
# Legend:
# recombinant human TK2 [1] = target: T1, recombinant human TK2 (Homo sapiens, UniProt O00142); experiment: Isothermal titration calorimetry; type: binding
# T1 sequence (O00142 56-265 limits assumed): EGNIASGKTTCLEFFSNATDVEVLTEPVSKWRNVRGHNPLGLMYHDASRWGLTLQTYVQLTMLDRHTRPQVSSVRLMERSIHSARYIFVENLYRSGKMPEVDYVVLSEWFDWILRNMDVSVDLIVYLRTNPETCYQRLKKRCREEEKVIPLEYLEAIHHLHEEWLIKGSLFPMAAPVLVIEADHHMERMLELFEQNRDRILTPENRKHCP
# How it was run: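 Calorimetry at 25 °C used 40 μM TK2 (dTTP-bound or dTTP-free) dialysed into 10 mM Tris/HCl pH 7.9, 1 mM MgCl2. Ligands were in dialysis buffer at 1–3 mM syringe concentration, also ATPγS into enzyme–dT/dC complexes. There was one 2 μL control injection, then 24 × 8 μL injections at 500 s intervals. Blanks were ligand into buffer and buffer into enzyme. Best-fit model per ligand; Kd = 1/KB.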
# [2] = target: human recombinant dC kinase (dCK) (Homo sapiens, UniProt P27707); experiment: ITC titration of ATPγS to dCK in the presence and absence of dC; type: binding
# recombinant human TK2 [3] = target: T1, recombinant human TK2; experiment: Intrinsic tryptophan fluorescence; type: binding; settings: for Kd / ΔFmax: mean ± SD; for Ka (quenching constant of the accessible fraction) / fa (fractional accessibility): modified Stern–Volmer equation; for quenching of the fluorescence emission on addition of ligand: titrated to dTTP-bound or dTTP-free TK2, 0.5–4000 μM; for fractional initial accessible fluorescence: summary of Table 2, dTTP-bound or dTTP-free TK2
# TK2 = settings: feedback inhibition, enzyme kinetic experiments; cited from earlier work
# [4] = titrated to E–dC complex, 25 °C
# [5] = titrated to E–dT complex, 25 °C
# [6] = Kd (equilibrium binding constant), dTTP-bound TK2, one-site specific binding model
# [7] = Kd (equilibrium binding constant), dTTP-free TK2, one-site specific binding model
# [8] = dTTP-bound TK2, 2 μM TK2, 21 °C
# [9] = dTTP-bound TK2, one-site specific binding model
# [10] = dTTP-free TK2, one-site specific binding model
# [11] = read-out: Kd (equilibrium binding constant), dTTP-bound TK2, one-site specific binding model
# Sequence of human recombinant dC kinase (dCK) (P27707 whole entry): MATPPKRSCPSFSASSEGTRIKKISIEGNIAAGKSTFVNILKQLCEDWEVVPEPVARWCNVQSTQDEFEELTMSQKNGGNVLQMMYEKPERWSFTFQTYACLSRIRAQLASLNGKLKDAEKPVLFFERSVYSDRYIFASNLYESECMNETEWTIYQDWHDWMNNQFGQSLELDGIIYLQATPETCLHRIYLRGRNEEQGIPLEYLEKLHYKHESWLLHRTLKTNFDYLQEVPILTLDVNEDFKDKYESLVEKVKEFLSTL
Compound,Kd (recombinant human TK2 [3]; [6]) [µM],Kd (recombinant human TK2 [3]; [7]) [µM],Ka (quenching constant of the accessible fraction) (recombinant human TK2 [3]; [8]) [μM^–1],fa (fractional accessibility) (recombinant human TK2 [3]; [8]),ΔFmax (recombinant human TK2 [3]; [9]),"fa (fractional accessibility) (recombinant human TK2 [3]; dTTP-free TK2, 21 °C)",ΔFmax (recombinant human TK2 [3]; [10]),quenching of the fluorescence emission on addition of ligand (recombinant human TK2 [3]),fractional initial accessible fluorescence (recombinant human TK2 [3]),Kd (recombinant human TK2 [3]; [11]) [µM],also measured
"Nc1ncnc2c1ncn2[C@@H]1O[C@H](CO[P@](=O)(O)O[P@](=O)(O)O[P@@](=O)(O)S)[C@@H](O)[C@H]1O [ATPγS, adenosine 5′-(gamma-thio) triphosphate]",–,–,–,–,–,–,–,–,–,–,"Kd (recombinant human TK2 [1]; Kd (dissociation constant), titrated to E–dC complex, 25 °C): 20 µM; Kd (recombinant human TK2 [1]; Kd (dissociation constant), titrated to E–dT complex, 25 °C): 0.93 µM; ΔG (Gibbs free energy) (recombinant human TK2 [1]; [4]): –0.18 ± 0.01 kcal/mol; ΔH (enthalpy changes) (recombinant human TK2 [1]; [4]): –7.5 ± 0.5 kcal/mol; ΔS (entropy changes) (recombinant human TK2 [1]; [4]): –24.9 cal/mol/deg; binding constant (recombinant human TK2 [1]; titrated to E–dT complex): 1.1 × 10^6 M^–1; ΔG (Gibbs free energy) (recombinant human TK2 [1]; [5]): –8.2 ± 0.1 kcal/mol; ΔH (enthalpy changes) (recombinant human TK2 [1]; [5]): –19.4 ± 0.8 kcal/mol; ΔS (entropy changes) (recombinant human TK2 [1]; [5]): –37.6 cal/mol/deg; ITC heat response / specific interaction (recombinant human TK2 [1]; titrated with either dTTP-bound or dTTP-free TK2): no heat response; binding to dCK alone (ITC) ([2]; absence of dC): does not bind; binding to the dCK–dC complex (ITC) ([2]; presence of dC): bind"
"Cc1cn([C@H]2C[C@H](O)[C@@H](CO)O2)c(=O)[nH]c1=O [dT, thymidine]",3.26 ± 1.01,13.3 ± 1.2,0.16,0.25 ± 0.01,21.95 ± 1.25,0.17 ± 0.02,69.7 ± 3.1,caused quenching,–,–,"binding constant, times higher than that of dC (recombinant human TK2 [1]; ITC): 5 times; binding constant, times higher than that of dTTP (recombinant human TK2 [1]; ITC): 65 times; binding affinity, times higher than that of dC (recombinant human TK2 [1]; ITC, dTTP-bound enzyme): 3 times; Kd (recombinant human TK2 [1]; Kd1 (high affinity), dTTP-bound enzyme, two-site binding model): 0.55 µM; ΔG (Gibbs free energy) (recombinant human TK2 [1]; dTTP-bound enzyme, 25 °C): –7.1 ± 0.2 kcal/mol; ΔH (enthalpy changes) (recombinant human TK2 [1]; dTTP-bound enzyme, 25 °C): –72.7 ± 0.2 kcal/mol; ΔS (entropy changes) (recombinant human TK2 [1]; dTTP-bound enzyme, 25 °C): –220 cal/mol/deg; Kd (recombinant human TK2 [1]; read-out: Kd2 (lower affinity), dTTP-bound enzyme, two-site binding model): 6.13 µM; fa, fraction of the initial fluorescence accessible (recombinant human TK2 [3]; dTTP-bound TK2, modified Stern–Volmer equation): 25%"
"Cc1cn([C@H]2C[C@H](N=[N+]=[N-])[C@@H](CO)O2)c(=O)[nH]c1=O [AZT, 3′-Azido-2′,3′-dideoxythymidine]",6.94 ± 2.78,–,–,0.38 ± 0.04,12.77 ± 1.34,–,–,caused quenching,20–40%,–,–
"Nc1ccn([C@H]2C[C@H](O)[C@@H](COP(=O)(O)O)O2)c(=O)n1 [dCMP, deoxycytidine monophosphate]",–,–,0.42 ± 0.03,0.21 ± 0.02,19.74 ± 1.18,–,–,caused quenching,20–40%,4.42 ± 0.99,–
"Cc1cn([C@H]2C[C@H](O)[C@@H](CO[P@](=O)(O)O[P@@](=O)(O)OP(=O)(O)O)O2)c(=O)[nH]c1=O [dTTP, deoxythymidine triphosphate]",–,3.64 ± 1.02,–,–,–,0.22 ± 0.01,57.6 ± 2.9,caused quenching,20–40%,–,"Kd (recombinant human TK2 [1]; Kd (dissociation constant), dTTP-free enzyme, 25 °C, Kd = 1/KB): 36 µM and 35.7 µM; binding constant (recombinant human TK2 [1]; dTTP-free TK2): 2.8 × 10^4 M^–1; ΔG (Gibbs free energy) (recombinant human TK2 [1]; dTTP-free enzyme, 25 °C): –6.0 ± 0.1 kcal/mol; ΔH (enthalpy changes) (recombinant human TK2 [1]; dTTP-free enzyme, 25 °C): 237.2 ± 0.2 kcal/mol; ΔS (entropy changes) (recombinant human TK2 [1]; dTTP-free enzyme, 25 °C): 816 cal/mol/deg; Ki (TK2): 2.5 µM and ~2.5 µM"
"Cc1cn([C@H]2C[C@H](F)[C@@H](CO)O2)c(=O)[nH]c1=O [FLT, 3′-fluoro-2′,3′-dideoxythymidine]",–,–,0.14 ± 0.02,0.24 ± 0.04,17.81 ± 0.99,–,–,caused quenching,20–40%,6.17 ± 1.35,–
"Cc1cn([C@H]2C[C@H](O)[C@@H](COP(=O)(O)O)O2)c(=O)[nH]c1=O [dTMP, deoxythymidine monophosphate]",–,–,0.79 ± 0.04,0.21 ± 0.02,16.74 ± 0.53,–,–,caused quenching,20–40%,1.53 ± 0.28,–
"Nc1ccn([C@H]2C[C@H](O)[C@@H](COP(=O)(O)OP(=O)(O)OP(=O)(O)O)O2)c(=O)n1 [dCTP, deoxycytidine triphosphate]",–,–,–,–,–,–,–,–,–,–,ITC heat changes in the isothermogram (recombinant human TK2 [1]; dTTP-free enzyme): no heat changes
"Nc1ccn([C@H]2C[C@H](O)[C@@H](CO)O2)c(=O)n1 [dC, deoxycytidine]",3.35 ± 0.81,5.64 ± 1.2,–,0.29 ± 0.05,19.86 ± 0.94,0.40 ± 0.10,67.5 ± 2.9,caused quenching,20–40%,–,"ΔH (enthalpy changes) (recombinant human TK2 [1]; dTTP-bound enzyme, 25 °C): –23.4 ± 0.7 kcal/mol; ΔS (entropy changes) (recombinant human TK2 [1]; dTTP-bound enzyme, 25 °C): –7.9 cal/mol/deg"
